Sampled rows, rich in hits. Any-hit rate of the full collection: about 2.1%.
EBI2 antag = EBI2 (human) antagonism; 360,000 compounds, 0.81% hits; AID 651636; P32249; inhibition, % at 5 µM; EBI2 beta-arrestin recruitment, luminescence, 7a,25-OHC stimulated; in the data active = inhibition above about 38%;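 also: enzyme fragment complementation signal reports receptor beta-arrestin coupling in cells; 0% = agonist plus DMSO wells and 100% = wells without agonist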
Target sequence (P32249 whole entry, looked up, the tested form may be a part): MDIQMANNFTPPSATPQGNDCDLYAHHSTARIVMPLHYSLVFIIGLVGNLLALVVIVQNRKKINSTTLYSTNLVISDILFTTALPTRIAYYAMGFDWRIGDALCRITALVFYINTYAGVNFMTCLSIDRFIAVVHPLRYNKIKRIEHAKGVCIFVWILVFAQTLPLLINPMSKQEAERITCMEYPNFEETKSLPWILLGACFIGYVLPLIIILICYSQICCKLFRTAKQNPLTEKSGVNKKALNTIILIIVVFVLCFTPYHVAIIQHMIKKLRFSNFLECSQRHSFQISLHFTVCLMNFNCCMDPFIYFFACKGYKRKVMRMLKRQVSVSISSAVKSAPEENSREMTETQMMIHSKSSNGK
m5-HT2A agonist = activates the mouse 5-HT2A serotonin receptor. CHO-K1 mHTR2A beta-arrestin complementation, luminescence; percent of 30 µM serotonin response. activation, % at 7.6 µM. 360,000 compounds, 0.66% hits. AID 624169;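 active = activation above a run cutoff, the mean activation of all tested compounds plus 3 SD, cut at about 14% in these data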;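 also: 0% = plate median of compound wells and 100% = 30 µM serotonin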
CCR6 antag = blocks CCL20-driven beta-arrestin recruitment at human CCR6; inhibition, % at 20 µM; CHO-K1 CCR6 PathHunter beta-arrestin, luminescence, CCL20-stimulated; 340,000 compounds, 0.49% hits;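 active = compounds whose inhibition of the agonist-driven luminescence signal at 20 µM reaches about 50%, limit read from the data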;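 also: cells stimulated with CCL20 at 14 nM final; plate controls were DMSO with CCL20 for no effect and DMSO without agonist for full effect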
CXCR6 inh = blocks human CXCR6 beta-arrestin recruitment | O00574 | CHO-K1 PathHunter CXCR6 beta-arrestin, luminescence | 360,000 compounds, 0.36% hits | inhibition, % at 20 µM; in the data active = inhibition above about 34%, passing the limit was not always enough;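 also: antagonist mode with CXCL16 agonist at 10 nM final; 0% = 10 nM CXCL16 with DMSO and 100% = unstimulated wells without agonist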
APJ antag = antagonists of human APJ apelin receptor | CHO-K1 APJ beta-arrestin complementation, luminescence | 330,000 compounds, 0.32% hits | P35414 | inhibition, % at 20 µM | AID 2521;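 active = inhibition above about 40% at 20 µM, limit read from the data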;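 also: cells challenged with 10 nM apelin-13 agonist together with compound; plate controls were apelin-13 plus DMSO wells for no effect and DMSO wells lacking apelin-13 for full effect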
APJ agonist = agonists of human APJ apelin receptor. CHO-K1 APJ PathHunter beta-arrestin, luminescence; 0% DMSO wells, 100% apelin. activation, % at 20 µM. 330,000 compounds, 0.11% hits;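 active = activation more than six SD over the plate average, tested at 20 µM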;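 also: 0% = DMSO alone and 100% = apelin-13 at 10 nM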
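Material: engineered CHO-K1 APJ arrestin reporter cells; amount: 1000 CHO-K1 reporter cells seeded per well; incubation: compound stimulation 90 min at 25 °C, detection 60 min; signal: luminescent beta-gal fragment complementation, chemiluminescent substrate; read-out basis: APJ agonist activity; controls: DMSO-only wells as negative, 10 nM Apelin-13 as positive control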
EBI2 antag conf = confirmation of human EBI2 receptor antagonists; shares compounds with EBI2 antag; EBI2 beta-arrestin luminescence, 7a,25-OHC antagonism; inhibition, % at 5 µM; 2,400 compounds, 29% hits;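 active = inhibition of at least 50%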
EBI2 agonist = EBI2 agonism counter-screen; EBI2-expressing cells, agonist mode, luminescence, 60 min; 0% vehicle, 100% 7α,25-dihydroxycholesterol control; shares compounds with EBI2 antag; activation, % at 5 µM; 2,400 tested, under 10 active;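 active = activation of at least 50%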
bGal counter = inhibits E. coli beta-galactosidase, counter-screen for EBI2 antagonists; shares compounds with EBI2 antag; purified beta-galactosidase, luminescent Galacton Star, 15 min; inhibition, % at 5 µM; 2,400 compounds, 1% hits; AID 652176;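 active = replicate-average signal at least 3 plate SD below neutral wells, shown as high inhibition, flagging enzyme-inhibiting false positives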;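 also: 0% = DMSO wells with enzyme and 100% = wells lacking enzyme; higher means stronger loss of beta-gal luminescence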
Active calls of the source: *; nt = no result given.

SMILES	EBI2 antag	m5-HT2A agonist	CCR6 antag	CXCR6 inh	APJ antag	APJ agonist	EBI2 antag conf	EBI2 agonist	bGal counter
O=C1C=C(c2cccc(Cl)c2)C[C@@H](c2ccc(Cl)cc2)C1	53*	-3	25	2	-5	-3	25	-2	-6
Fc1ccc(-c2onc3ccc(C4OCCO4)cc23)cc1	-5	7	4	5	-16	4	nt	nt	nt
CC(=O)c1cccc(Nc2nc(-c3sc(C)nc3C)cs2)c1	52*	2	-2	2	2	-1	38	-1	-11
OC[C@@H]1CN(Cc2ccccc2)C[C@H](n2cnc3c(NC4CC4)ncnc32)O1	24	-4	nt	6	nt	nt	nt	nt	nt
O=C(NCc1cccs1)c1csc([C@H]2C[C@H](O)[C@@H](CO)O2)n1	2	3	nt	-4	nt	nt	nt	nt	nt
COc1ccc(S(=O)(=O)N2CCN(C(=O)NCc3ccc(C)cc3)CC2)cc1	77*	-9	2	5	10	-1	60*	2	0
O=C(c1ccc(Cl)c(Cl)c1)c1cc(-c2ccccn2)c(N2CCOCC2)s1	65*	-5	17	-1	-4	0	31	2	3
CCOc1ccc(NC(=S)NN(C)C(=S)Nc2ccc(OCC)cc2)cc1	78*	2	7	-5	-21	4	38	0	-15
Cc1cc(C(=O)NNC(=O)C(CCC(N)=O)NS(=O)(=O)c2ccc(Cl)cc2)c(C)o1 (centres undefined)	1	4	-3	2	-16	-4	nt	nt	nt
[O-][n+]1onc2c1CCc1c-2nc(-c2ccccc2)n1OCc1ccccc1	49*	5	17	9	-17	-3	40	0	4
CC(C)(C)c1cc[n+](C2=C([O-])c3ccccc3C(=O)/C2=N\S(=O)(=O)c2cccs2)cc1	8	-2	-9	-8	-26	9	nt	nt	nt
Cc1ccc(C(=O)Oc2cccc(NC(=O)c3cccs3)c2)cc1S(=O)(=O)N1CCOCC1	-20	-2	20	-6	-2	2	nt	nt	nt
Clc1ccc(-n2nnc(-c3cccnc3)n2)cc1Cl	3	0	20	-8	5	-3	nt	nt	nt
CCOC(=O)C1=C[C@@H](C(C)(C)C)N(S(=O)(=O)c2ccc(C)cc2)[C@H]1c1ccccc1	-5	-1	nt	-1	nt	nt	nt	nt	nt
Cc1c(N=Nc2ccc(O)cc2)c(=O)n(-c2ccccc2)n1C	-1	-2	19	8	18	-4	nt	nt	nt
O=C(Cn1ccc(C(F)(F)F)n1)NNC(=O)c1cccnc1	-8	4	-4	-4	0	6	nt	nt	nt
CSc1ccccc1C(=O)N1CCC(CCC(=O)NCc2ccc(F)cc2)CC1	1	1	0	2	-16	-4	nt	nt	nt
CCCNC(=O)C1(C)CCCN(C(=O)Cc2ccc(OC)c(OC)c2)C1 (centres undefined)	-1	4	nt	0	nt	nt	nt	nt	nt
O=C(NCc1ccccc1Cl)C(=O)c1c[nH]c2ccccc12	-18	1	0	0	15	-1	nt	nt	nt
O=c1[nH]c(CN2CCN(S(=O)(=O)/C=C/c3ccccc3)CC2)nc2ccccc12	46*	4	12	-6	10	-2	22	-2	-10
COc1ccc(S(=O)(=O)N2CCN(C(=S)NCCc3ccccc3)CC2)cc1	12	-3	7	-4	-44	13	nt	nt	nt
Cc1cc(Br)ccc1OCC(=O)NNC(=O)Cc1ccccc1	46*	-1	22	-8	15	2	25	1	3
Cc1ccc(OCCC(=O)OC(C)C(=O)NC2CC2)cc1 (centres undefined)	-2	-4	-7	-14	10	6	nt	nt	nt
O=C(Cc1ccc(Cl)cc1)Nc1cccc(-c2nnc(-c3ccco3)o2)c1	71*	-1	14	3	0	-3	40	0	-17
COc1cccc(-c2cc(C(=O)N3CCN(Cc4ccccc4)CC3)no2)c1	51*	-5	-8	-1	-12	-6	29	0	-8
SMILES	EBI2 antag	m5-HT2A agonist	CCR6 antag	CXCR6 inh	APJ antag	APJ agonist	EBI2 antag conf	EBI2 agonist	bGal counter
CCOc1ccc(C(=O)/C=C/c2ccc(SC)cc2)cc1	61*	2	11	-1	-4	-3	50*	0	7
O=C(Cc1n[nH]c(=O)c2ccccc12)N1CCN(S(=O)(=O)c2ccc(F)c(Cl)c2)CC1	2	6	7	-1	10	-6	nt	nt	nt
CN(C)c1cccc(C(=O)NNC(=O)NC2CCCCC2)c1	-6	2	-12	-18	-8	-1	nt	nt	nt
O=C(/C=C/c1ccc(Br)cc1)c1ccc(NC(=O)c2ccco2)cc1	43*	-4	0	2	5	-1	9	-1	-8
CCCC(=O)n1nc(-c2ccc(Cl)cc2)nc1SC	80*	9	-13	-13	0	-3	40	1	9
O=C(c1c(O)cc(O)cc1O)C1c2c(cc(O)c3c2O[C@H](c2ccc(O)cc2)[C@@H](O)C3)OC1c1ccc(O)cc1 (some centres undefined)	-10	6	6	-6	2	-2	nt	nt	nt
COCc1cc(C)nc(OCC(=O)N/N=C/c2ccc(O)cc2)c1C#N	63*	2	8	7	1	-2	41	2	6
COc1cc2nc(CN3CCN(S(=O)(=O)c4ccc(Br)cc4)CC3)[nH]c(=O)c2cc1OC	55*	3	11	-3	3	1	35	2	6
COc1cccc(-c2cc(C(=O)N3CCN(Cc4ccc5c(c4)OCO5)CC3)on2)c1	70*	0	3	-2	-45	-5	54*	0	-11
CCn1c(SCC(=O)NNC(=O)c2ccc(OC)cc2)nnc1-c1ccco1	70*	-2	3	2	-35	-1	50	2	5
O=C(c1ccc(-c2ccccc2)cc1)N1CCN(C(=O)c2ccco2)CC1	72*	-1	5	-1	8	-3	35	2	7
CC1=NN(C(N)=S)C(=O)C1N=Nc1ccc(O)cc1 (centres undefined)	-3	8	27	6	13	-5	nt	nt	nt
O=C(Cn1c2ccccc2c2nc3n(c(=O)c21)CCS3)Nc1ccccc1	1	1	12	-4	13	0	nt	nt	nt
O=C(CNC(=O)c1ccc(S(=O)(=O)N2CCCC2)cc1)N/N=C/c1ccc(Cl)cc1Cl	75*	3	11	-8	-4	-3	48	1	2

Screens: PubChem, several laboratories
